The values that follow come from paper PMC7598728 (Biochemistry, 2020).

Structures are written as SMILES.

One data set deals with Vero cells. The data set can be described thus: Compound cytotoxicity. The data set is classed as cell-based. The note with it: 25 μM, no virus, 3 days, triplicate, values <1 = cytotoxic. In short, it runs like this:
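Vero cells seeded at 1 × 10^4 cells/well were exposed the next day, with no virus, to the DMSO-dissolved test compound. Handling matched the infected viability assay, including the 1 h 37 °C compound pre-incubation step. Viability was read by CellTiter-Fluor after 3 days.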

Data set [1] has as its system Zika strain MR766 (ZIKV-induced cell killing of Vero cells). The data set can be described thus: Cell viability assay in the presence of virus. In kind it is cell-based, Zika virus. The note with it: tested at 25 μM; values over 1 signify inhibition of ZIKV-induced cell killing. The method, boiled down: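 Vero cells (DMEM, 10% heat-inactivated FBS, 37 °C, 5% CO2) were seeded at 1 × 10^4 cells/well. The next day they were infected with ZIKV that had been pretreated 1 h at 37 °C with the DMSO-dissolved test compound or controls. After 3 days, viability was read by CellTiter-Fluor fluorescence and normalized to infected cells. Run in triplicate.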

The test system of data set [2] is Zika strain MR766 (infectivity in Vero cells). The data set can be described thus: TCID50 end point dilution infectivity assay. The data set is classed as cell-based, Zika virus. The note with it: tested at 25 μM; activity cutoff <0.6. In short, it runs like this: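 End-point dilution: Vero cells were seeded at 2 × 10^4 cells/well. The next day, medium was replaced with serial dilutions of ZIKV, untreated or pretreated 1 h at 37 °C with the test compound or controls. After 6 days at 37 °C, cells were fixed in 3.7% formaldehyde and stained with crystal violet. Wells were scored for CPE, and TCID50 was calculated by the Reed and Muench method.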

For data set [3], the system named is Zika-induced caspase 3/7 activity in Vero cells. The data set can be described thus: Caspase activity assay. In kind it is cell-based, Zika virus. The note with it: tested at 25 μM; relative to virus alone or virus with DMSO. The method, boiled down: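 ZIKV MR766 was pre-incubated with the DMSO-dissolved test compound or controls for 1 h at 37 °C, then added to Vero cells seeded at 1 × 10^4 cells/well the previous day (medium removed). Cells were incubated 3 days, viability read first (CellTiter-Fluor), then caspase 3/7 luminescence (Caspase-Glo 3/7). Run in triplicate.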

Turning to `C#C[C@@]1(O)[C@H](O)[C@@H](CO)O[C@H]1n1ccc2c(N)ncnc21` [NITD008], the compound cytotoxicity result in the data set on Vero cells is “some cytotoxicity”. For the same compound, the “cell viability (normalized to ZIKV-infected cells)” value in data set [1] is greater than 1.0. Further, in data set [2], the TCID50 infectivity is less than 0.6. In data set [3], the caspase activity entry is on record as “suppressed caspase activity”.

For the compound `C[C@H](NC(=O)C(=O)Nc1ccccc1C(C)(C)C)C(=O)N[C@@H](CC(=O)O)C(=O)COc1c(F)c(F)cc(F)c1F` [emricasan], the caspase activity entry in data set [3] is listed as “suppressed caspase activity”.
